Consider 14 compounds from ChEMBL document CHEMBL3588824, “Bioactive Diterpenoids from the Leaves of Callicarpa macrophylla” (J Nat Prod, 2015).

For assay [1], the system named is PC-12. Nature of the assay: Stimulation of nerve growth factor-mediated neurite outgrowth in rat PC12 cells incubated for 96 hrs in presence of 20 ng/ml NGF by phase contrast microscopy. In kind it is functional, cell-based. The gist of the method: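 PC12 cells (DMEM, 5% FBS, 5% HS, 37 °C, 5% CO2) were detached with 1 mM EGTA/PBS for 15 min and seeded on poly-L-lysine at 3 × 10^4 cells/well. After 24 h they got test medium (1% FBS, 1% HS, 20 ng/mL NGF, graded compound levels) for 96 h. Cells were scored by phase contrast (neurite ≥ soma diameter) as % neurite-bearing; triplicates; EC50 by regression.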

Assay [2] has as its system PC-12. Nature of the assay: Stimulation of neurite outgrowth in rat PC12 cells incubated for 96 hrs in absence of 20 ng/ml NGF by phase contrast microscopy. Format: functional, cell-based.
[3] abbreviates: Rattus norvegicus, PC-12, 96 h, read-out: EC50.

Active and inactive are the calls of the source. The calls are words filed in the database; no cut-off is given here.

As for `C=C[C@@]1(C)CCC2=C(C1)[C@H](OC)C[C@H]1[C@](C)(CO)CCC[C@]21C`, in the assay on PC-12 [1] (pc-12), the EC50 (in general, the concentration giving half of the maximal effect) is “Not Active”. Also, in the assay with PC-12 [2], the result was inactive.
Consider `C=C[C@@]1(C)CC[C@H]2C(=CC[C@@H]3[C@]2(C)CCC[C@@]3(C)O)[C@H]1O`, for which the 50% effective concentration (EC50) entry in the assay with PC-12 [1] (pc-12) was “Not Active”. The outcome in the assay with PC-12 [2] was inactive.
Consider `C=C(C)c1ccc2c(c1)CC[C@H]1[C@](C)(C(=O)O)CCC[C@]21C`, for which, in the assay on PC-12 [1] (setting [3]), the EC50 is greater than 30 µM.
Same read-out and setting: under `CC(C)[C@@]12C=C3[C@@H](O)C[C@@H]4[C@@](C)(C(=O)O)CCC[C@@]4(C)[C@]3(CC1)OO2` stands 10.6 µM.
The same measure, in the same setting: then `C=C1CC[C@H]2C(C)(C)C(=O)CC[C@]2(C)[C@H]1CC/C(C)=C/C(=O)O`, with 6 µM.
Still for that read-out and setting: under `CC1(C)C(=O)CC[C@]2(C)[C@@H]1CC[C@]13C[C@@H](CC[C@H]12)[C@](O)(CO)C3` stands 19.7 µM.
Turning to `CC(C)[C@@]12CC[C@@]3(CC[C@H]4[C@](C)(C(=O)O)CCC[C@]4(C)C3=O)[C@@H]1O2`, in the assay on PC-12 [1] (setting [3]), the EC50 is greater than 30 µM.
As to `CC(C)c1ccc2c(c1)C(=O)C[C@H]1[C@](C)(C(=O)O)CCC[C@]21C`, in the assay with PC-12 [1] (pc-12), the EC50 entry is on record as “Not Active”. In the assay on PC-12 [2], the outcome was inactive.
Take `C=C[C@@]1(C)CCC2=C(C1)[C@H](OC)C[C@H]1[C@](C)(C(=O)O)CCC[C@]21C`: the EC50 result in the assay on PC-12 [1] (pc-12) was “Not Active”. Also, the outcome in the assay on PC-12 [2] was inactive.
On the same counts, the results for `CC(C)c1ccc2c(c1)[C@H](O)C[C@H]1[C@](C)(C(=O)O)CCC[C@]21C` are “Not Active” and “inactive”.
Consider `C=C[C@@]1(C)CC[C@H]2C(=CC[C@H]3[C@](C)(CO)CCC[C@]23C)[C@H]1O`, for which, in the assay on PC-12 [1] (setting [3]), the half-maximal effective concentration (EC50) was 7.6 µM.
For the compound `CC(C)[C@]12CC[C@@]34O[C@@]3(CC[C@H]3[C@](C)(C(=O)O)CCC[C@@]34C)[C@H]1O2`, the EC50 result in the assay on PC-12 [1] (pc-12) was “Not Active”. Besides, the outcome with PC-12 [2] was inactive.
On to `C=C[C@@]1(C)CC[C@H]2C(=CC[C@@H]3[C@]2(C)CCC[C@@]3(C)C(=O)O)[C@H]1O`, for which, in the assay on PC-12 [1] (setting [3]), the EC50 was 16 µM.
The same measure, in the same setting: under `CC(=O)OC[C@]1(O)C[C@]23CC[C@@H]4C(C)(C)C(=O)CC[C@@]4(C)[C@@H]2CC[C@@H]1C3` stands 11 µM.
